Screening data: PubChem BioAssay, several laboratories
PKD1 kinase inh: inhibitors of human PKD1 kinase; Q15139; PKD1 kinase fluorescence polarization assay; inhibition, % (concentration not given with the values); 200,000 compounds, 0.056% hits; AID 797; in the data active = inhibition above about 50%
RBBP9 inh: inhibitors of human serine hydrolase RBBP9; AID 1515; recombinant RBBP9, FP-Rh probe fluorescence polarization; inhibition, % at 7.94 µM; O75884; 220,000 compounds, 0.2% hits;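 active = inhibition above the campaign mean of all tested compounds plus 3 SD, cut at about 14% in these data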;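 note: plate controls were DMSO wells with RBBP9 for no effect and wells lacking RBBP9 protein for full effect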
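System: RBBP9 protein / Quantity: 2.5 µM RBBP9 dispensing solution, before mixing / Also added: Serine-hydrolase probe FP-Rh, 375 nM pre-mixing / Dosing: 7.94 µM single dose, 0.794% DMSO / Timing: enzyme-compound preincubation 30 min, then probe labeling 45 min, 25 °C / Signal: FP readout at 525/598 nm / Controls: DMSO-treated enzyme wells and wells lacking RBBP9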
p97 inhibitor: inhibitors of human p97 ATPase. P55072. recombinant p97 ATPase, Kinase-Glo ATP luminescence, 3 h. inhibition, % at 8 µM. 220,000 compounds, 0.42% hits; in the data active = inhibition above about 15%;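 note: 0% = DMSO vehicle and 100% = wells lacking enzyme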
Wee1 degr inh: human Wee1 degradation inhibition, primary screen; 220,000 compounds, 1.2% hits; P30291; reporter increase, % at 5 µM; HeLa Luc-Wee1K328M stability, luciferase luminescence; 100% = proteasome inhibitor MG132 effect; AID 1321;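 active = activation above the mean of all tested compounds plus 3 SD, set per screening run, cut at about 8.8% in these data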;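 note: cells exposed to compound for 20 h before luminescence read; 0% = DMSO alone and 100% = MG132 at 30 µM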
Target sequence (P30291 whole entry K328M): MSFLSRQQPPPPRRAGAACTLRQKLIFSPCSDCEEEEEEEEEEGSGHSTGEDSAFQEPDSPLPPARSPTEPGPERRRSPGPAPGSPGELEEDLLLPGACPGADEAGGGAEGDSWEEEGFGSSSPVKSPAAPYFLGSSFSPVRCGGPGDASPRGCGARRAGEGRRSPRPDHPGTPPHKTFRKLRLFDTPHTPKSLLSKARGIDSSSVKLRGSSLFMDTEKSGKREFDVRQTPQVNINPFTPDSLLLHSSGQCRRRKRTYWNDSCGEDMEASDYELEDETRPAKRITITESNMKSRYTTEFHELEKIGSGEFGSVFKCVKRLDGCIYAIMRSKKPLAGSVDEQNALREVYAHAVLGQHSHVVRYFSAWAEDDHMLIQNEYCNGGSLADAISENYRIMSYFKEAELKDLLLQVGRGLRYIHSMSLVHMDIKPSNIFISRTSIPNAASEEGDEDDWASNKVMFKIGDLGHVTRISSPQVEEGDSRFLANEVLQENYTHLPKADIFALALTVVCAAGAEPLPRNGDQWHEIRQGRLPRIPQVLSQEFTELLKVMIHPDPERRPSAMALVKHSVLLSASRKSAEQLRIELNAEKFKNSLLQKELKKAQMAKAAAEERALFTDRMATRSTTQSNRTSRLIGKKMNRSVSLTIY
Redox H2O2 prof: compounds producing H2O2 with reducing agent – biochemical, NIH compound library profiling, artefact control for MLSCN library redox annotation, primary screen. DTT-dependent redox cycling H2O2, phenol red/HRP absorbance; 100% = 100 µM peroxide control, 0% = buffer. activation, % at 10 µM. 200,000 compounds, 0.03% hits;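 active = activation of at least 50% relative to the plate's high and low controls in the primary single-dose screen; inactive = activation below 50%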;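 note: compound incubated with DTT at 0.8 mM final as the reducing agent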
Arbovirus inh: antivirals against arbovirus infection; arbovirus infection cell-based antiviral screen; inhibition, % at 10 µM; 200,000 compounds, 0.37% hits; AID 1251; in the data active = inhibition above about 30%
Wee1 degr conf: confirmation of human Wee1 degradation inhibitors | HeLa Luc-Wee1K328M degradation, luminescence; vehicle 0%, proteasome-blocked wells 100% | AID 1410 | 1,100 compounds, 4% hits | shares compounds with Wee1 degr inh | activation, % at 5 µM; in the data active = activation above about 8.9%
* = called active by the depositor. Only some compounds are listed: those with a hit (about 2.2% of all), similar ones and a draw of the others.

Screening CCC(C)(C)NC(=O)C(c1ccncc1)N(C(=O)Cn1nnc2ccccc21)c1cc2c(cc1C(C)=O)OCO2 (stereo unspecified) returned PKD1 kinase inh -14.4, RBBP9 inh -4.7, p97 inhibitor 1.3, Wee1 degr inh 13.8*, Redox H2O2 prof 0.0, Arbovirus inh -2.1 and Wee1 degr conf 2.6.
CC(C)c1ccc(C(CC(=O)O)NC(=O)c2cccs2)cc1 (stereo unspecified) was read as PKD1 kinase inh -1.7, RBBP9 inh -4.0, p97 inhibitor 2.6, Wee1 degr inh -1.7, Redox H2O2 prof 0.2 and Arbovirus inh 1.4.
`Cc1cc(C)n(-c2ccc(C(=O)Nc3ccc(C)c(S(=O)(=O)N4CCOCC4)c3)cc2)n1` gave RBBP9 inh -0.8, p97 inhibitor -4.9 and Wee1 degr inh 1.8.
For COc1ccc2[nH]c(=O)c(CN(C)C(=O)c3cccs3)cc2c1 the results were RBBP9 inh -2.6, p97 inhibitor -2.3 and Wee1 degr inh 0.4.
For Cc1cc(C(=O)NCc2ccccc2Cl)n(-c2ccccc2)n1 the results were RBBP9 inh -4.9, p97 inhibitor 1.2 and Wee1 degr inh 5.3.
COc1ccc(C2=NN(S(=O)(=O)c3ccccc3)C(c3ccccc3)C2)cc1 (stereo unspecified) was read as RBBP9 inh -12.5, p97 inhibitor 4.9, Wee1 degr inh 11.2* and Wee1 degr conf 1.9.
CCOC(=O)C1=C(c2ccccc2)NC(=S)NC1c1ccc(C)c([N+](=O)[O-])c1 (stereo unspecified) was read as PKD1 kinase inh 7.3, RBBP9 inh -1.6, p97 inhibitor -1.9, Wee1 degr inh -0.9, Redox H2O2 prof 0.1 and Arbovirus inh 3.1.
Nc1nc(N2CCN(c3ccc(F)cc3)CC2)n[nH]1 was read as PKD1 kinase inh -3.0, RBBP9 inh -4.9, p97 inhibitor 0.8, Wee1 degr inh -1.0, Redox H2O2 prof -0.2 and Arbovirus inh 9.2.
Screening COCCn1c(-c2cccc([N+](=O)[O-])c2)nc2c1c(=O)[nH]c(=O)n2Cc1ccccc1 returned PKD1 kinase inh -0.8, RBBP9 inh -1.5, p97 inhibitor -1.0, Wee1 degr inh 1.0, Redox H2O2 prof 0.2 and Arbovirus inh 10.2.
C(=N\Nc1nc2ccccc2[nH]1)/c1ccccc1 was read as PKD1 kinase inh 3.2, RBBP9 inh 0.3, p97 inhibitor 4.4, Wee1 degr inh 0.6, Redox H2O2 prof -0.6 and Arbovirus inh -0.1.
Screening CCCCNCCCOc1cccc(Cl)c1Cl returned PKD1 kinase inh -0.3, RBBP9 inh -0.2, p97 inhibitor 2.5, Wee1 degr inh 11.2*, Redox H2O2 prof 0.1, Arbovirus inh -7.7 and Wee1 degr conf 2.1.
`COc1ccc(Nc2oc(-c3ccc(OC)cc3)nc2C#N)cc1` gave RBBP9 inh -2.5, p97 inhibitor 5.8, Wee1 degr inh 11.5* and Wee1 degr conf 9.6*.
`CCc1ccc(NC(=O)Nc2cccc(OC)c2)cc1` gave PKD1 kinase inh 0.6, RBBP9 inh -7.0, p97 inhibitor -0.2, Wee1 degr inh 12.1*, Redox H2O2 prof -0.5, Arbovirus inh 1.5 and Wee1 degr conf 3.1.
CC(=O)c1ccc(OCC(=O)c2cc(C)n(-c3ccc4c(c3)OCO4)c2C)cc1 was read as PKD1 kinase inh 0.2, RBBP9 inh -4.4, p97 inhibitor -2.9, Wee1 degr inh 15.4*, Redox H2O2 prof -0.3, Arbovirus inh 11.7 and Wee1 degr conf 0.5.
Screening COc1cccc(-n2nnc3c(=O)n(CC(=O)Nc4cc(C)on4)cnc32)c1 returned PKD1 kinase inh 3.9, RBBP9 inh 10.7, p97 inhibitor 3.0, Wee1 degr inh -1.3, Redox H2O2 prof 0.7 and Arbovirus inh -4.3.
CC(C)CN1CCN(Cc2ccc(Oc3ncccn3)cc2)CC1CCO (stereo unspecified) was read as RBBP9 inh -1.4, p97 inhibitor 2.0 and Wee1 degr inh -3.5.
Screening Cc1ccccc1C(=O)NNc1ncnc2c1cnn2C returned PKD1 kinase inh -7.0, RBBP9 inh -9.1, p97 inhibitor 5.1, Wee1 degr inh 1.4, Redox H2O2 prof 0.4 and Arbovirus inh 14.0.
For COC(=O)c1ccc(NC(=O)CSc2ccccn2)cc1 the results were PKD1 kinase inh -7.6, RBBP9 inh -8.4, p97 inhibitor 6.3, Wee1 degr inh 15.0*, Redox H2O2 prof -2.3, Arbovirus inh -4.3 and Wee1 degr conf 0.5.
For c1cncc(-c2nc(NCC3COc4ccccc4O3)c3ccccc3n2)c1 (stereo unspecified) the results were PKD1 kinase inh -5.8, RBBP9 inh -10.9, p97 inhibitor 2.0, Wee1 degr inh -2.3, Redox H2O2 prof 0.1 and Arbovirus inh -35.5.
Screening Cc1ccc(O)c(C(CC(=O)NCc2ccco2)c2ccccc2)c1 (stereo unspecified) returned PKD1 kinase inh -3.4, RBBP9 inh -6.8, p97 inhibitor -1.0, Wee1 degr inh 11.3*, Redox H2O2 prof -1.3, Arbovirus inh 1.5 and Wee1 degr conf 1.7.
OC(COc1ccccc1)Cn1c2ccccc2c2ccccc21 (stereo unspecified) was read as PKD1 kinase inh -2.6, RBBP9 inh -8.9, p97 inhibitor 0.5, Wee1 degr inh -0.1, Redox H2O2 prof -0.3 and Arbovirus inh -44.6.
For COc1ccccc1CC(=O)Nc1ccc(-c2noc(COc3cccc(C)c3C)n2)cc1 the results were PKD1 kinase inh -20.8, RBBP9 inh -10.5, p97 inhibitor -0.6, Wee1 degr inh 11.1*, Redox H2O2 prof -0.5, Arbovirus inh -10.7 and Wee1 degr conf 5.5.
Screening CCCCN(C)CCCNC(=O)CS(=O)Cc1nc(-c2ccc(OC)c(OC)c2)oc1C (stereo unspecified) returned PKD1 kinase inh -15.7, RBBP9 inh 2.8, p97 inhibitor -1.4, Wee1 degr inh 12.9*, Redox H2O2 prof 1.4, Arbovirus inh 10.2 and Wee1 degr conf 0.1.
`CCC(C)NC(=O)c1ccc(CSc2nc3ccncc3n2Cc2ccc(F)cc2)cc1` (stereo unspecified) gave PKD1 kinase inh 2.0, RBBP9 inh -1.9, p97 inhibitor 5.1, Wee1 degr inh -1.1, Redox H2O2 prof 0.4 and Arbovirus inh -1.5.
For Cn1c(=O)c2cn(Cc3ccc(Cl)cc3)cc2n(C)c1=O the results were PKD1 kinase inh -1.3, RBBP9 inh -3.5, p97 inhibitor -1.8, Wee1 degr inh -1.7, Redox H2O2 prof 1.4 and Arbovirus inh 2.8.
`CCN1C(=O)c2cccc3c(NC(=O)c4ccc(S(=O)(=O)N(C)C)cc4)ccc1c23` gave PKD1 kinase inh 8.4, RBBP9 inh -0.3, p97 inhibitor 3.8, Wee1 degr inh 11.3*, Redox H2O2 prof -0.8, Arbovirus inh -19.3 and Wee1 degr conf 5.0.
